From ChEMBL document CHEMBL1132611, “Novel, potent, and selective phosphodiesterase-4 inhibitors as antiasthmatic agents: synthesis and biological activities of a series of 1-pyridylnaphthalene derivatives” (J Med Chem, 1999)
“And” between values parts separate entries of the source, which are not always exact repeats. Identical values can stand only once.

Legend:
Phosphodiesterase 4 [1] = target: T1, Phosphodiesterase 4 (Homo sapiens, UniProt P27815+Q08499+Q07343+Q08493); test: Emetic effect in ferrets at peroral 30 mg/kg dose; format: functional, organism-based; parameters: dose 30 mg/kg; conditions: Mustela putorius furo; target entry is the homologue from another species
Cavia porcellus [2] = species on record: Cavia porcellus; test: Inhibition of histamine-induced bronchoconstriction in guinea pigs (95% confidence); format: functional
In short: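 Guinea pigs received intraduodenal compound, and bronchoconstriction was induced with histamine dihydrochloride 2 µg/kg iv. Pulmonary inflation pressure was recorded in ventilated, gallamine-paralysed animals. ED50 was taken from the dose–inhibition curve using at least three doses, with 95% confidence limits.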

Cavia porcellus [3] = test: Change in guinea pig heart rate at 0.03 mg/kg intravenous dose; format: functional
Phosphodiesterase 4 [4] = target: T1, Phosphodiesterase 4; test: In vitro inhibition of Phosphodiesterase 4 from guinea pig lung; format: protein assay, Cavia porcellus; conditions: target entry is the homologue from another species
Phosphodiesterase 4 [5] = target: T1, Phosphodiesterase 4; test: Displacement of [3H]- rolipram binding to guinea pig brain; format: tissue-based, Cavia porcellus; conditions: target entry is the homologue from another species
In short: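 Guinea pig brain membranes were made by homogenising in 20 mM Tris-HCl pH 7.4 with 2 mM MgCl2 and 0.1 mM DTT, spun at 45000g, washed and stored at -80 °C. Competition used 3 nM [3H]-(±)-rolipram at 30 °C for 60 min in 25 mM Tris-HCl pH 7.4, 5 mM MgCl2 and 0.05 mM 5'-AMP. Bound ligand was separated by filtration and counted by scintillation.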

Cavia porcellus [6] = test: Change in guinea pig heart rate at 0.1 mg/kg intravenous dose; format: functional
Phosphodiesterase 4 [7] = target: T1, Phosphodiesterase 4; test: Emetic effect in ferrets at peroral 10 mg/kg; format: functional, organism-based; parameters: dose 10 mg/kg; conditions: Mustela putorius furo; target entry is the homologue from another species
Cavia porcellus [8] = test: Inhibition of antigen-induced bronchoconstriction in guinea pigs 0.1 mg/kg intravenous dose; format: functional
In short: (§1)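 Male Hartley guinea pigs were passively sensitised with iv rabbit anti-ovalbumin antiserum and challenged with ovalbumin 30 µg/kg iv 20–28 h later. Animals were under α-chloralose anaesthesia, ventilated, and paralysed with gallamine. Overflow volume was measured by Konzett–Rössler and expressed as a percentage of the maximum. Compound was given iv 2 min before challenge. ED50 came from the dose–inhibition curve with 95% confidence limits.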

Phosphodiesterase 4 [9] = target: T1, Phosphodiesterase 4; test: Emetic effect in ferrets at peroral 100 mg/kg; format: functional, organism-based; parameters: dose 100 mg/kg; conditions: Mustela putorius furo; target entry is the homologue from another species
Cavia porcellus [10] = test: Inhibition of antigen-induced bronchoconstriction in guinea pigs at 0.01 mg/kg intravenous dose; format: functional; in short: as §1
Cavia porcellus [11] = species on record: Cavia porcellus; test: Inhibition of antigen-induced bronchoconstriction in guinea pigs (95% confidence); format: functional; in short: as §1
Cavia porcellus [12] = test: Change in guinea pig heart rate at 0.01 mg/kg intravenous dose; format: functional
Cavia porcellus [13] = test: Inhibition of antigen-induced bronchoconstriction in guinea pigs at 0.03 mg/kg intravenous dose; format: functional; in short: as §1
Phosphodiesterase 3 [14] = target: T2, Phosphodiesterase 3 (Homo sapiens, UniProt Q14432+Q13370); test: In vitro inhibition of Phosphodiesterase 3 activity from guinea pig cardiac ventricle; format: protein assay, Cavia porcellus; conditions: target entry is the homologue from another species
In short: (§2)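 PDE1, 2 and 3 came from guinea pig cardiac ventricle and PDE4 and 5 from lung, separated by Resource-Q anion exchange on a sodium acetate gradient at pH 6.5. Assays used 1.0 µM [3H]cAMP or [3H]cGMP in 50 mM Tris-HCl pH 8.0, 5 mM MgCl2 and 4 mM 2-mercaptoethanol, for 30 min at 30 °C. Substrate hydrolysis was kept at or below 20%. Triplicates were run at 3–4 inhibitor levels, and IC50 was read graphically.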

Phosphodiesterase 1 = Phosphodiesterase 1 (Homo sapiens, UniProt P54750+Q01064+Q14123); test: Inhibition of Phosphodiesterase 1 of guinea pig cardiac ventricle; format: protein assay, Cavia porcellus; conditions: target entry is the homologue from another species; in short: as §2
Cavia porcellus [15] = test: Change in guinea pig heart rate at 1 mg/kg intravenous dose; format: functional
Cavia porcellus [16] = test: Inhibition of antigen-induced bronchoconstriction in guinea pigs at 1 mg/kg intravenous dose; format: functional; in short: as §1
Cavia porcellus [17] = test: Change in guinea pig heart rate at 0.3 mg/kg intravenous dose; format: functional
Cavia porcellus [18] = species on record: Cavia porcellus; test: Inhibition of antigen-induced bronchoconstriction in guinea pigs; format: functional; in short: as §1
Cavia porcellus [19] = test: Inhibition of antigen-induced bronchoconstriction in guinea pigs 0.3 mg/kg intravenous dose; format: functional; in short: as §1
Cavia porcellus [20] = test: Inhibition of antigen-induced bronchoconstriction in guinea pigs 3 mg/kg intravenous dose; format: functional; in short: as §1
Cavia porcellus [21] = test: Change in guinea pig heart rate at 3 mg/kg intravenous dose; format: functional
Phosphodiesterase 4 [22] = target: T1, Phosphodiesterase 4; test: Inhibition of guinea pig lung Phosphodiesterase 4; format: protein assay, Cavia porcellus; conditions: target entry is the homologue from another species; in short: as §2
[23] = target: cGMP-dependent 3',5'-cyclic phosphodiesterase (Homo sapiens, UniProt O00408); test: Inhibition of guinea pig cardiac ventricle Phosphodiesterase 2; parameters: species or system Cavia porcellus; conditions: target entry is the homologue from another species; in short: as §2
Canis familiaris [24] = test: Emetic effect in dog at 0.3 mg/kg dose, iv; format: functional, Canis lupus familiaris
Canis familiaris [25] = test: Emetic effect in dog at 1 mg/kg dose, iv; format: functional, Canis lupus familiaris
Phosphodiesterase 3 [26] = target: T2, Phosphodiesterase 3; test: Inhibition of guinea pig cardiac ventricle Phosphodiesterase 3; format: protein assay, Cavia porcellus; conditions: target entry is the homologue from another species; in short: as §2

Sequence of cGMP-dependent 3',5'-cyclic phosphodiesterase (O00408 whole entry): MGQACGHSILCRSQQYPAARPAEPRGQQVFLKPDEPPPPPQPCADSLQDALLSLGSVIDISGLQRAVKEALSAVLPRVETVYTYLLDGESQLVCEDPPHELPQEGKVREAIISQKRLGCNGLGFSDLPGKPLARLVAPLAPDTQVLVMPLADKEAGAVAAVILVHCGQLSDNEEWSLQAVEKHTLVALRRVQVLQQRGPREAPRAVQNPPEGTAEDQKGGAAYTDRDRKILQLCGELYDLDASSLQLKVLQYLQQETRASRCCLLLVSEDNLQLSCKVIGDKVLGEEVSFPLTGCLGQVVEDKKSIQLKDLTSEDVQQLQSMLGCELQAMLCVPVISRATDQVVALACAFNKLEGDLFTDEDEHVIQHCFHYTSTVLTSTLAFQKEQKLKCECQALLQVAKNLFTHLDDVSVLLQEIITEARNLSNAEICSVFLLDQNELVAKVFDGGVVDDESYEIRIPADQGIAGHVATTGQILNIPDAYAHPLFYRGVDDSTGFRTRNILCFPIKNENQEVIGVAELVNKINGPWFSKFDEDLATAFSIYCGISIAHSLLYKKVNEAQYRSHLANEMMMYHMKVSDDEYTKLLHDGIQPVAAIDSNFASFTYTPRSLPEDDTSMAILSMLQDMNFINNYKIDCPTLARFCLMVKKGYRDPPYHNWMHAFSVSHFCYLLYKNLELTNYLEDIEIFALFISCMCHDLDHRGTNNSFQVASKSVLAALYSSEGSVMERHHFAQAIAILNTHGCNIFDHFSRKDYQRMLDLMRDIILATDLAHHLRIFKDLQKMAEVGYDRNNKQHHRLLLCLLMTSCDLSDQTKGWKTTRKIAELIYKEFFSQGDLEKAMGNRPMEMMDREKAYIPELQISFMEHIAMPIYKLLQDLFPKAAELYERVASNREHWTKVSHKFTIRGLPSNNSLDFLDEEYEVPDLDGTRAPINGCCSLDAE

Structure (SMILES)	IC50 (Phosphodiesterase 4 [4])	Reduction (Cavia porcellus [8])	ED50 (Cavia porcellus [11])	IC50 (Phosphodiesterase 3 [14])	IC50 (Phosphodiesterase 1)	further results
COc1cc2cc(CO)c(CO)c(-c3ccnc(-n4nc(-c5cccnc5)c5ccccc5c4=O)c3)c2cc1OC.Cl	0.63 nM	73%	0.022 mg/kg	290 nM	2000 nM	Emesis (vomiting/tested) (Phosphodiesterase 4 [1]): 4; ED50 (Cavia porcellus [2]): 1.1 mg/kg; Heart rate (Cavia porcellus [3]): 3 delta beats min-1; Ki (Phosphodiesterase 4 [5]): 3.5 nM; Heart rate (Cavia porcellus [6]): 1 delta beats min-1; Emesis (vomiting/tested) (Phosphodiesterase 4 [7]): 6; Emesis (vomiting/tested) (Phosphodiesterase 4 [9]): 4; Reduction (Cavia porcellus [10]): 34%; Heart rate (Cavia porcellus [12]): 1 delta beats min-1; Reduction (Cavia porcellus [13]): 61%
COc1cc2cc(CO)c(CO)c(-c3ccnc(-n4nc(-c5ccncc5)c5ccccc5c4=O)c3)c2cc1OC.Cl	0.49 nM	15%		100 nM	2000 nM	Heart rate (Cavia porcellus [15]): 29 delta beats min-1; Reduction (Cavia porcellus [16]): 92%; Heart rate (Cavia porcellus [6]): 12 delta beats min-1; Heart rate (Cavia porcellus [17]): 10 delta beats min-1; ED50 (Cavia porcellus [18]): 0.17 mg/kg; Reduction (Cavia porcellus [19]): 82%
CCOc1cc2cc(CO)c(CO)c(-c3ccnc(-n4nc(-c5cccnc5)c5ccccc5c4=O)c3)c2cc1OC.Cl	0.9 nM	23%	0.17 mg/kg	34 nM	20000 nM	Heart rate (Cavia porcellus [6]; 0.1 mg/kg): 7 delta beats min-1 and 18 delta beats min-1; Reduction (Cavia porcellus [19]): 77%
COc1cc2cc(CO)c(CO)c(-c3ccnc(-n4ncc5ccccc5c4=O)c3)c2cc1OC	0.68 nM	25%	0.24 mg/kg	250 nM	5000 nM	Heart rate (Cavia porcellus [15]): 11 delta beats min-1; Reduction (Cavia porcellus [16]): 87%; Heart rate (Cavia porcellus [6]): 16 delta beats min-1; Reduction (Cavia porcellus [20]): 91%; Heart rate (Cavia porcellus [21]): 55 delta beats min-1
COc1cc2c(-c3ccnc(-n4nc(-c5cccnc5)c5ccccc5c4=O)c3)c(CO)c(CO)cc2cc1OC1CCCC1.Cl	30 nM			690 nM		
COc1cc2cc(CO)c(CO)c(-c3ccc(-n4nc(-c5cccnc5)c5ccccc5c4=O)nc3)c2cc1OC.Cl	40 nM			80000 nM	> 100000 nM	
CCOc1cc2c(-c3ccnc(-n4nc(-c5cccnc5)c5ccccc5c4=O)c3)c(CO)c(CO)cc2cc1OC.Cl	0.16 nM	39%	0.18 mg/kg	490 nM	3000 nM	Heart rate (Cavia porcellus [6]): 3 delta beats min-1; Heart rate (Cavia porcellus [17]): 7 delta beats min-1; Reduction (Cavia porcellus [19]): 69%
COc1cc2cc(CO)c(CO)c(-c3cccc(-n4nc(-c5cccnc5)c5ccccc5c4=O)n3)c2cc1OC.Cl	15 nM			5600 nM		
COc1cc2cc(CO)c(CO)c(-c3ccnc(-n4nc(-c5cccnc5)c5ccccc5c4=O)c3)c2cc1OCc1ccccc1.Cl	17 nM			16000 nM		
COc1cc2cc(CO)c(CO)c(-c3ccnc(-n4ccccc4=O)c3)c2cc1OC	80 nM			2000 nM	50000 nM	
COc1cc2cc(CO)c(CO)c(-c3ccnc(-n4ccc(=O)c5ccccc54)c3)c2cc1OC	40 nM			400 nM	9000 nM	
COc1cc2cc(CO)c(CO)c(-c3ccnc(-n4c(=O)c5ccccc5c5ccccc54)c3)c2cc1OC	0.2 nM		1.2 mg/kg	41 nM		Heart rate (Cavia porcellus [15]): 18 delta beats min-1; Reduction (Cavia porcellus [16]): 38%; Reduction (Cavia porcellus [20]): 91%; Heart rate (Cavia porcellus [21]): 15 delta beats min-1
COc1cc2ccc(CO)c(-c3ccnc(-n4nc(-c5cccnc5)c5ccccc5c4=O)c3)c2cc1OC.Cl	31 nM			700 nM		
COc1cc2cc(CO)cc(-c3ccnc(-n4nc(-c5cccnc5)c5ccccc5c4=O)c3)c2cc1OC.Cl	0.7 nM			81 nM		Reduction (Cavia porcellus [16]): 33%
COC(=O)c1cc2cc(OC)c(OC)cc2c(-c2ccnc(-n3nc(-c4cccnc4)c4ccccc4c3=O)c2)c1C(=O)OC.Cl	150 nM			29000 nM		
Cl.O=c1c2ccccc2c(-c2cccnc2)nn1-c1cc(-c2c(CO)c(CO)cc3ccccc23)ccn1	5000 nM			50000 nM	> 100000 nM	
CCOc1cc2cc(CO)c(CO)c(-c3ccnc(-n4nc(-c5cccnc5)c5ccccc5c4=O)c3)c2cc1OCC.Cl [T-2585.HCL]		57%	0.063 mg/kg	1800 nM	10000 nM	Emesis (vomiting/tested) (Phosphodiesterase 4 [1]): 4; IC50 (Phosphodiesterase 4 [22]): 0.13 nM; ED50 (Cavia porcellus [2]): 0.033 mg/kg; IC50 [23]: 1300 nM; Heart rate (Cavia porcellus [3]): 4 delta beats min-1; Ki (Phosphodiesterase 4 [5]): 2.6 nM; Emesis (Canis familiaris [24]): 8 vomiting/tested; Heart rate (Cavia porcellus [6]): 3 delta beats min-1; Emesis (vomiting/tested) (Phosphodiesterase 4 [7]): 4; Heart rate (Cavia porcellus [17]): 2 delta beats min-1; Reduction (Cavia porcellus [19]): 84%; Emesis (Canis familiaris [25]): 4 vomiting/tested; Reduction (Cavia porcellus [13]): 37%
COc1cc2c(-c3ccnc(-n4nc(-c5cccnc5)c5ccccc5c4=O)c3)c(CO)c(CO)cc2cc1OCc1ccccc1.Cl.Cl	700 nM					IC50 (Phosphodiesterase 3 [26]): > 100000 nM
COc1cc2cc(COC(C)=O)c(COC(C)=O)c(-c3ccnc(-n4nc(-c5cccnc5)c5ccccc5c4=O)c3)c2cc1OC.Cl	190 nM			3500 nM		
COc1cc2cc(CO)c(CO)c(-c3ccnc(-n4nc(-c5ccccn5)c5ccccc5c4=O)c3)c2cc1OC.Cl	0.55 nM	40%	0.18 mg/kg	170 nM	4000 nM	Heart rate (Cavia porcellus [3]): 3 delta beats min-1; Heart rate (Cavia porcellus [15]): 22 delta beats min-1; Reduction (Cavia porcellus [16]): 87%; Heart rate (Cavia porcellus [6]): 5 delta beats min-1; Heart rate (Cavia porcellus [17]): 7 delta beats min-1; Reduction (Cavia porcellus [19]): 78%; Reduction (Cavia porcellus [13]): -25%
COc1ccc(C2CNC(=O)C2)cc1OC1CCCC1 (racemic) [ROLIPRAM]				> 300000 nM	> 100000 nM	IC50 [23]: > 100000 nM
